Assay results as given in ChEMBL document CHEMBL2375346, “Lanostane triterpenoids from the mushroom Naematoloma fasciculare” (J Nat Prod, 2013).
Active and inactive are the calls of the source. The calls are words filed in the database; no cut-off is given here.

Experiments:
[1] = system: SK-MEL-2; test: Cytotoxicity against human SK-MEL-2 cells assessed as growth inhibition by SRB assay; type: functional, cell-based
Method in brief: (§1)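 Human cancer lines supplied by NCI. Cytotoxicity was measured by sulforhodamine B (SRB) assay at KRICT, with doxorubicin as positive control. IC50 reported.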

[2] = system: BV-2; test: Antiinflammatory activity in mouse BV2 cells assessed as inhibition of LPS-induced nitrite production incubated for 30 mins prior to LPS challenge measured after 24 hrs by Griess assay; type: functional, cell-based
Method in brief: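 BV-2 murine microglia seeded at 3 × 10^4 cells/well, grown 24 h, then pretreated with compound for 30 min before 100 ng/mL LPS stimulation for a further 24 h. Nitrite in the medium was read by Griess reaction (1% sulfanilamide, 0.1% N-1-naphthylethylenediamine dihydrochloride in 5% phosphoric acid), with absorbance at 540 nm after 10 min against a sodium nitrite standard. L-NMMA was the positive control. IC50 reported.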

[3] = system: BV-2; test: Cytotoxicity against mouse BV2 cells assessed as cell viability by MTT assay; type: cell-based
Method in brief: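 Viability of BV-2 microglia was measured by MTT assay in parallel with the LPS-stimulated NO experiment: 3 × 10^4 cells/well, 30 min compound pretreatment, then 100 ng/mL LPS for 24 h.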

[4] = system: HCT-15; test: Cytotoxicity against human HCT15 cells assessed as growth inhibition by SRB assay; type: functional, cell-based; method in brief: as §1
[5] = system: A549; test: Cytotoxicity against human A549 cells assessed as growth inhibition by SRB assay; type: functional, cell-based; method in brief: as §1
[6] = system: SK-OV-3; test: Cytotoxicity against human SKOV3 cells assessed as growth inhibition by SRB assay; type: functional, cell-based; method in brief: as §1

SMILES | IC50 [1] [µM] | Activity [2] | Activity [3] | IC50 [4] [µM] | IC50 [5] [µM] | IC50 [6] [µM] | IC50 [2] [µM]
CC(C)(O)[C@H](O)CC[C@@H](CO)[C@H]1CC[C@@]2(C)C3=C(C[C@H](O)[C@]12C)[C@@]1(C)C[C@@H](OC(=O)C[C@@](C)(O)CC(=O)O)[C@H](O)C(C)(C)[C@@H]1CC3 | 25.2 | inactive | Non-toxic | 28 | 25.5 | 16.2 | –
C[C@H](CC[C@@H](O)C(C)(C)O)[C@H]1CC[C@@]2(C)C3=C(C[C@H](O)[C@]12C)[C@@]1(C)C[C@@H](O)[C@H](OC(=O)C[C@@](C)(O)CC(=O)O)C(C)(C)[C@@H]1CC3 | > 30 | inactive | – | > 30 | > 30 | > 30 | –
COC(=O)CNC(=O)CC(C)(O)CC(=O)O[C@H]1[C@H](O)C[C@]2(C)C3=C(CC[C@H]2C1(C)C)[C@]1(C)CC[C@H]([C@H](CO)CC[C@@H](O)C(C)(C)O)[C@@]1(C)[C@@H](O)C3 (some centres not stated) | 9.06 | inactive | – | > 30 | > 30 | > 30 | –
CC(C)(O)[C@H](O)CC[C@@H](CO)[C@H]1CC[C@]2(C)[C@]1(C)[C@@H](O)C=C1[C@]23O[C@H]3C[C@H]2C(C)(C)[C@@H](O)[C@H](O)C[C@]12C | 8.26 | inactive | Non-toxic | 8.53 | 6.59 | 7.08 | –
CC(C)(O)[C@H](O)CC[C@@H](CO)[C@H]1CC[C@@]2(C)C3=CC[C@H]4C(C)(C)[C@@H](O)[C@H](O)C[C@]4(C)C3=C[C@H](O)[C@]12C | 4.54 | inactive | Toxic | 7.71 | 4.47 | 3.29 | –
COc1cccc2c1C(=O)c1c(O)c3c(c(O)c1C2=O)C[C@@](O)(C(=O)CO)C[C@@H]3O[C@H]1C[C@H](N)[C@H](O)[C@H](C)O1 [DOXORUBICIN] | 0.01 | – | – | 0.13 | 0.02 | 0.01 | –
CC(C)(O)[C@H](O)CC[C@@H](CO)[C@H]1CC[C@@]2(C)C3=C(CC(=O)[C@]12C)[C@@]1(C)C[C@@H](O)[C@H](O)C(C)(C)[C@@H]1CC3 | > 30 | inactive | Toxic | > 30 | > 30 | 7.98 | –
CC(C)(O)[C@H](O)CC[C@@H](CO)[C@H]1CC[C@@]2(C)C3=C(C[C@H](O)[C@]12C)[C@@]1(C)C[C@@H](O)[C@H](OC(=O)C[C@@](C)(O)CC(=O)O)C(C)(C)[C@@H]1CC3 | > 30 | inactive | Non-toxic | > 30 | > 30 | > 30 | –
CC(C)(O)[C@H](O)CC[C@@H](CO)[C@H]1CC[C@@]2(C)C3=C(C[C@H](O)[C@]12C)[C@@]1(C)C[C@@H](O)[C@H](O)C(C)(C)[C@@H]1CC3 | 2.29 | inactive | Toxic | 3.06 | 2.37 | 2.82 | –
CC(C)(O)[C@H](O)CC[C@@H](CO)[C@H]1CC[C@@]2(C)C3=C(C[C@H](O)[C@]12C)[C@@]1(C)C[C@@H](O)[C@H](O)C(C)(C)[C@@H]1CC3=O | 4.77 | – | Non-toxic | 8.5 | 3.99 | 7.36 | 49.9
C[C@H](CC[C@@H](O)C(C)(C)O)[C@H]1CC[C@@]2(C)C3=C(C[C@H](O)[C@]12C)[C@@]1(C)C[C@@H](O)[C@H](O)C(C)(C)[C@@H]1CC3 | 5.17 | inactive | Toxic | 8.22 | 7.85 | 8.53 | –
COC(=O)CNC(=O)CC(C)(O)CC(=O)O[C@@H]1C[C@]2(C)C3=C(CC[C@H]2C(C)(C)[C@H]1O)[C@]1(C)CC[C@H]([C@H](C)CC[C@@H](O)C(C)(C)O)[C@@]1(C)[C@@H](O)C3 (some centres not stated) | 9.16 | inactive | Toxic | > 30 | > 30 | > 30 | –
C[C@H](CC[C@@H](O)C(C)(C)O)[C@H]1CC[C@@]2(C)C3=C(CC(=O)[C@]12C)[C@@]1(C)C[C@@H](O)[C@H](O)C(C)(C)[C@@H]1CC3 | > 30 | inactive | Non-toxic | > 30 | > 30 | 9.86 | –
C[C@H](CC[C@@H](O)C(C)(C)O)[C@H]1CC[C@@]2(C)C3=C(C[C@H](O)[C@]12C)[C@@]1(C)C[C@@H](OC(=O)CC(C)(O)CC(=O)O)[C@H](O)C(C)(C)[C@@H]1CC3 (some centres not stated) | 16.6 | – | Non-toxic | 28.5 | 27.2 | 22.2 | 93.1
COC(=O)CNC(=O)CC(C)(O)CC(=O)O[C@@H]1C[C@]2(C)C3=C(CC[C@H]2C(C)(C)[C@H]1O)[C@]1(C)CC[C@H]([C@H](CO)CC[C@@H](O)C(C)(C)O)[C@@]1(C)[C@@H](O)C3 (some centres not stated) | 5.73 | inactive | Toxic | > 30 | > 30 | > 30 | –
COC(=O)CNC(=O)CC(C)(O)CC(=O)O[C@H]1[C@H](O)C[C@]2(C)C3=C(CC[C@H]2C1(C)C)[C@]1(C)CC[C@H]([C@H](C)CC[C@@H](O)C(C)(C)O)[C@@]1(C)[C@@H](O)C3 (some centres not stated) | 8.6 | inactive | Toxic | > 30 | > 30 | > 30 | –
